# Data as given in ChEMBL document CHEMBL1123363, “(5-Amino-1,3-dimethyl-1H-pyrazol-4-yl)(2-fluorophenyl)methanones . A series of novel potential antipsychotic agents” (J Med Chem, 1986).
# How the values were obtained:
# [1] = tested on: Mus musculus; experiment: Effective dose required for inhibition of locomotion/ataxia in mice administered intraperitoneally; assay type: functional; settings: ip
# Procedure, shortened: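 Male Swiss–Webster mice (20–30 g, unfasted), nine per dose in groups of three, dosed ip in 0.2% methocel (dose as parent compound) 1 h before testing. Ataxia was scored first on an inverted screen over 60 s as % of mice falling. […] ED50 from at least three doses.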
# [2] = tested on: Rattus norvegicus; experiment: Inhibition of conditional avoid in rats after peroral administration; assay type: functional; settings: po
# Procedure, shortened: (§1)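 Fasted male Wistar rats (150–250 g) were trained to jump to a platform at a buzzer to avoid grid shock (1.1 mA/s). After oral dosing they were tested every 20 min for 6 h over 19 trials, 10 rats per dose, each rat used once. Peak effect was the mean of the four consecutive trials with the largest effect, computed from response latency. ED50 read graphically from at least three doses.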
# [3] = biological target: Serotonin 1 (5-HT1) receptor (Rattus norvegicus, UniProt P28564+P30940+P19327+P28565); experiment: Binding affinity against serotonin-1 receptor in rat brain using [3H]5-HT; assay type: tissue-based
# Procedure, shortened: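 Serotonin-1 binding in rat cortex membranes (male Long-Evans, 150–250 g) with [3H]-5-HT at 2.0 nM final. (+)-Butaclamol at 1 μM final was the reference. IC50 from four or five concentrations by nonlinear curve fit.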
# [4] = biological target: Dopamine receptor; experiment: Binding affinity against dopamine receptor in rat striatal membrane using [3H]haloperidol; assay type: cell membranes, Striatum
# Procedure, shortened: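 Nonspecific binding defined with (+)-butaclamol at 0.1 μM final. IC50 fitted by nonlinear curve fit from four or five concentrations in triplicate.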
# [5] = tested on: Rattus norvegicus; experiment: Compound was tested for its effect on norepinephrine turnover in rat at dose of 64 mg/kg ip; assay type: functional; settings: route intraperitoneal
# Procedure, shortened: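 Rats were given compound or vehicle ip 30 min before α-methyl-p-tyrosine (250 mg/kg ip) and killed 4 h later. Brain NE and DA were measured spectrofluorometrically, with at least five determinations per value, and expressed as % of vehicle-treated levels ± SEM.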
# [6] = tested on: Rattus norvegicus; experiment: Antagonized affect on the accumulation of the brain dopamine induced by butyrolactone (GBL) at 25 mg/kg after intraperitoneal administration; assay type: functional; set-up: scale not given: the % may be the effect or the level left
# Procedure, shortened: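 Rats received test compound ip 30 min before γ-butyrolactone (750 mg/kg ip) and were killed 1 h after GBL. Dopamine in brain minus brain stem and cerebellum (four to six rats) was measured spectrofluorometrically and expressed as % of the GBL-treated group.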
# [7] = biological target: Beta-1 adrenergic receptor (Rattus norvegicus, UniProt P18090); experiment: Binding affinity against beta-1 adrenergic receptor in rat brain using [3H]DHA; assay type: tissue-based
# Beta-1 adrenergic receptor, sequence (P18090 whole entry): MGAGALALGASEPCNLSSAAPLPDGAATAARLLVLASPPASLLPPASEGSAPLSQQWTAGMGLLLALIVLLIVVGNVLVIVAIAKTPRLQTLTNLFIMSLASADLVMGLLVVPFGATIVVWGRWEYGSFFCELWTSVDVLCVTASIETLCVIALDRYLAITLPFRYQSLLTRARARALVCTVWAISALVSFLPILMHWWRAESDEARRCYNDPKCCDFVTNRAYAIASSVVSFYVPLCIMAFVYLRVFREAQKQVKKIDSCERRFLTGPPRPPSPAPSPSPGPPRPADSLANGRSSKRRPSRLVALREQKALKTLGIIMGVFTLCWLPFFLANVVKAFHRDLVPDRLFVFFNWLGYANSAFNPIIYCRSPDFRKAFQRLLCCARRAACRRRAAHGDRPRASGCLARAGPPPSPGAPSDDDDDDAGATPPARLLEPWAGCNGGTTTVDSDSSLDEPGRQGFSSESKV
# Procedure, shortened: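 β1 sites in rat cerebral cortex membranes (male Long-Evans, 150–250 g) with [3H]dihydroalprenolol at 0.5 nM final. (-)-Alprenolol at 1 μM final defined the reference. IC50 from four or five concentrations by nonlinear curve fit.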
# [8] = tested on: Rattus norvegicus; experiment: Suppression of conditional avoidance after peroral administration; assay type: functional; settings: po; procedure, shortened: as §1
# [9] = biological target: Dopamine receptor (Rattus norvegicus) (UniProt P25115+P19020+P30729+P18901+P61169); experiment: Compound was tested for its effect on norepinephrine turnover in rat at dose of 10+/-250 mg/kg; assay type: functional, organism-based; settings: in the assay text read “64+/-250 mg/kg” for “10+/-250 mg/kg”
# Procedure, shortened: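 Male Long-Evans rats were given vehicle or agent ip 30 min before α-methyl-p-tyrosine (250 mg/kg) and killed 4 h after it. Brain NE and DA were isolated on Sephadex G-10 and measured spectrofluorometrically. Values are percent of vehicle-treated, with at least five determinations per value.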
# [10] = Inhibition of sidman avoidance in rats after peroral administration
# [11] = biological target: Muscarinic acetylcholine receptor; experiment: Binding affinity against Muscarinic acetylcholine receptor in rat brain using [3H]- QNB; assay type: tissue-based
# Procedure, shortened: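 Muscarinic sites in rat brain stem membranes (male Long-Evans, 150–250 g), labelled with [3H]quinuclidinyl benzilate at 0.03 nM final. Oxotremorine at 100 μM final served as the reference displacer. IC50 from four or five concentrations by nonlinear curve fitting.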
# [12] = tested on: Canis familiaris; experiment: Emesis test in dogs was determined when administered perorally; assay type: functional; settings: Canis lupus familiaris, po; read-out: MED
# Procedure, shortened: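 Fasted dogs (7–12 kg), normally three per dose, were dosed orally and observed hourly for up to 6 h for emesis and other autonomic or behavioural signs. The minimal effective dose was the lowest dose producing emesis in any animal.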
# [13] = tested on: Rattus norvegicus; experiment: Compound was tested for its affect on the accumulation of the dopamine metabolite homovanillic acid (HAV) in the rat striatum at 8 mg/kg dose after peroral administration; assay type: functional; settings: route oral
# Procedure, shortened: (§2)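 Male Long–Evans rats were dosed orally and decapitated 2 h later. Striatal HVA was isolated on Sephadex G-10 and measured spectrofluorometrically, expressed as % control ± SEM.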
# [14] = tested on: Rattus norvegicus; experiment: Compound was tested for serum prolactin assay method in rats at 10 mg/kg dose after peroral administration; assay type: functional; settings: route oral
# Procedure, shortened: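 Seven-week-old male Sprague–Dawley rats, five per group, were dosed orally and killed by decapitation 1 h later. Serum prolactin from trunk blood was measured by radioimmunoassay with [125I]-PRL and expressed as % of control (mean ± SEM).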
# [15] = tested on: Rattus norvegicus; experiment: Compound was tested for its affect on the accumulation of the dopamine metabolite homovanillic acid (HAV) in the rat striatum at 83 mg/kg dose after peroral administration; assay type: functional; settings: route oral; procedure, shortened: as §2
smiles,measurement,setting,value
Cc1nn(C)c(N)c1C(=O)c1ccccc1F,ED50,[1],8 mg/kg
Cc1nn(C)c(NC(=O)CNCCCN2CCCCC2C)c1C(=O)c1ccccc1F (stereo not given),ED50,[2],43.5 mg/kg
same,IC50,[3],> 10 µM
same,IC50,[4],> 10 µM
same,Control,[5],102.8%
same,Control,[6],91.2%
same,IC50,[7],> 10 µM
same,ED50,[8],43 mg/kg
same,Control,[9],53.7%
same,ED50,[10],21.3 mg/kg
same,IC50,[11],> 10 µM
CCN(CC)CC(=O)Nc1c(C(=O)c2ccccc2F)c(C)nn1C,minimal effective dose,[12],56 mg/kg
same,Control,[13],131.9%
same,Control,[14],52.9%
same,Control,[15],102.1%
